The text below walks through data of ChEMBL document CHEMBL1143287, “Quinazolin-2-ylamino-quinazolin-4-ols as novel non-nucleoside inhibitors of bacterial DNA polymerase III” (Bioorg Med Chem Lett, 2009).

One test relates to Streptococcus pneumoniae. In words: Antibacterial activity against Streptococcus pneumoniae ATCC 49619 by broth microdilution assay. The class given is functional.
Test [1] in a line: (§1) Inhibition of Streptococcus pyogenes DNA polymerase 3. The procedure, abridged: (§2)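 S. pyogenes DNA polymerase III holoenzyme system reconstituted in 96- or 384-well format; inhibition read as prevention of duplex DNA formation, detected by fluorescence.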
Test [2] relates to Staphylococcus aureus. In words: Antibacterial activity against Staphylococcus aureus ATCC 29213 by broth microdilution assay. The class given is functional. (In broth dilution the organism is exposed to a series of concentrations in liquid medium.)
Test [3] has as its system Staphylococcus aureus. The test is described as follows: Antibacterial activity against Staphylococcus aureus ATCC 29213 by broth microdilution assay in presence of 50% human serum. The test is classed as functional.
Test [4] concerns Staphylococcus aureus. In words: Antibacterial activity against Staphylococcus aureus infected in mouse assessed as protection against bacterial infection at 25 mg/kg, ip administered as single dose measured 1 hr postinjection. The test is classed as functional. The settings on record: route intraperitoneal.
The nature of test [5]: Inhibition of mammalian DNA polymerase […] delta.
Another test concerns Streptococcus pyogenes. The description is as §1. The procedure, abridged: as §2

The structures appear in SMILES notation. ≈ marks a conversion by molar mass, not a printed value. Calls of active or inactive are those of the source.

In general, MIC refers to the smallest concentration in the dilution series that meets the test's criterion for growth inhibition. One may read the IC50 as the concentration that inhibits the measured activity by half. A higher IC50 goes with weaker potency. Turning to `COc1cc2nc(Nc3nc(O)c4ccccc4n3)nc(C)c2cc1OC`, the figures for the MIC against Streptococcus pneumoniae and against Staphylococcus aureus [2] were 1 mg/L (≈ 2.75 µM) and 4 mg/L (≈ 11 µM), respectively. Besides, the concentration for half-maximal inhibition (IC50) in test [1] stood at 2 µM.
The like results for `COc1ccc2c(C)nc(Nc3nc(O)c4ccccc4n3)nc2c1` were, in that order, 32 mg/L (≈ 96 µM), 32 mg/L (≈ 96 µM) and 70 µM.
On to `COc1ccc2nc(Nc3nc(O)c4ccc(C)cc4n3)nc(C)c2c1`, for which, in the test with Staphylococcus aureus [3], the MIC is 1 mg/L. The Activity in the test with Staphylococcus aureus [4] is listed as 50%. The IC50 in test [1] was found to be 3.7 µM; in test [5], 2 µM.
For the compound `COc1ccc2nc(Nc3nc(O)c4cc(C)ccc4n3)nc(C)c2c1`, in the test on Staphylococcus aureus [3], the MIC was determined as 2 mg/L. In addition, the 50% inhibitory concentration (IC50) in test [1] was 2.8 µM; in test [5], 1.7 µM.
In the same order, the values of `CNc1ccc2c(O)nc(Nc3nc(C)c4cc(OC)ccc4n3)nc2c1` are 1 mg/L, 0.5 µM and 0.2 µM.
For the compound `COc1ccc2nc(Nc3nc(O)c4ccc(NC(C)=O)cc4n3)nc(C)c2c1`, the IC50 in test [1] stood at 5.5 µM; in test [5] it was 5 µM.
In the same order, the values of `COc1ccc2nc(Nc3nc(O)c4cc([N+](=O)[O-])ccc4n3)nc(C)c2c1` are 8.7 µM and 14.9 µM.
On to `CCNc1ccc2c(O)nc(Nc3nc(C)c4cc(OC)ccc4n3)nc2c1`, for which, in the test on Staphylococcus aureus [3], the MIC was found to be 1 mg/L. The concentration for half-maximal inhibition (IC50) in test [1] and in test [5] was 0.4 µM throughout.
In the case of `Cc1ccc2nc(Nc3nc(O)c4ccccc4n3)nc(C)c2c1`, the MIC with Streptococcus pneumoniae was found to be 16 mg/L (≈ 50.4 µM); in the test with Staphylococcus aureus [2] it was 32 mg/L (≈ 101 µM). In test [1], this compound came in with an IC50 of 209 µM.
The like results for `COc1ccc2nc(Nc3nc(O)c4ccccc4n3)nc(C)c2c1` were, in that order, 0.25 mg/L (≈ 0.75 µM), 0.5 mg/L (≈ 1.5 µM) and 4.8 µM.
On to `COc1cc2nc(Nc3nc(OC)c4ccccc4n3)nc(C)c2cc1OC`, for which the result with Streptococcus pyogenes was inactive.
With `COc1ccc2nc(Nc3nc(O)c4ccc(F)cc4n3)nc(C)c2c1`, in the test on Staphylococcus aureus [3], the MIC was 64 mg/L. Further, the figures for the concentration for half-maximal inhibition (IC50) in test [1] and in test [5] were 77.8 µM and 1.9 µM, respectively.
The like results for `COc1ccc2nc(Nc3nc(O)c4c(C)cccc4n3)nc(C)c2c1` were, in that order, 2 mg/L, 0.7 µM and 1.2 µM.
In the same order, the values of `COc1ccc2nc(Nc3nc(O)c4ccc([N+](=O)[O-])cc4n3)nc(C)c2c1` are 64 mg/L, greater than 100 µM and 0.4 µM.
In the same order, the values of `COc1ccc2nc(Nc3nc(O)c4c(OC)cccc4n3)nc(C)c2c1` are 2 mg/L, 0.6 µM and 1 µM.
As to `COc1ccc2nc(Nc3nc(O)c4ccc(N)cc4n3)nc(C)c2c1`, in the test on Staphylococcus aureus [3], the MIC came to 1 mg/L. Besides, the values for the IC50 in test [1] and in test [5] were 4.7 µM and 4.9 µM, respectively.
Turning to `Cc1cc2nc(Nc3nc(O)c4ccccc4n3)nc(C)c2cc1C`, the values for the MIC with Streptococcus pneumoniae and against Staphylococcus aureus [2] were 1 mg/L (≈ 3.02 µM) and greater than 64 mg/L, respectively. The IC50 in test [1] was 27.1 µM.
With `COc1ccc2nc(Nc3nc(O)c4ccc(N(C)C)cc4n3)nc(C)c2c1`, the MIC in the test with Staphylococcus aureus [3] is 2 mg/L. Also, the IC50 in test [1] and in test [5] was 0.4 µM in each case.
For `COc1ccc2nc(Nc3nc(O)c4ccc(Cl)cc4n3)nc(C)c2c1`, the result (in the test with Staphylococcus aureus [3]; in test [5]) was inactive. In test [1], this compound showed an IC50 greater than 100 µM.
As to `COc1cc2nc(N(C)c3nc(OC)c4ccccc4n3)nc(C)c2cc1OC`, in the test with Streptococcus pyogenes, the outcome was inactive.
With `COc1cccc2c(C)nc(Nc3nc(O)c4ccccc4n3)nc12`, the MIC with Streptococcus pneumoniae was 0.25 mg/L (≈ 0.75 µM); with Staphylococcus aureus [2], 0.5 mg/L (≈ 1.5 µM). The same compound had an IC50 in test [1] of 3.1 µM.
For `COc1ccc2c(O)nc(Nc3nc(C)c4cc(OC)ccc4n3)nc2c1`, the MIC in the test with Staphylococcus aureus [3] was 2 mg/L. Also, the 50% inhibitory concentration (IC50) in test [1] worked out at 3.8 µM; in test [5], 1.8 µM.
`COc1ccc2nc(Nc3nc(O)c4c(Cl)cccc4n3)nc(C)c2c1`: in the test on Staphylococcus aureus [3], the MIC came out at 1 mg/L. Besides, the half-inhibitory concentration (IC50) in test [1] worked out at 0.56 µM; in test [5], 0.9 µM.
Take `COc1ccc2nc(Nc3nc(O)c4cccc(OC)c4n3)nc(C)c2c1`: the minimal inhibitory concentration (MIC) with Staphylococcus aureus [3] amounted to 2 mg/L. For the same compound, the IC50 in test [1] is greater than 100 µM. For the same compound, in test [5], the outcome was inactive.
